Each compound was assayed against T1, OR8D1 (Homo sapiens) (UniProt Q8WZ84). Details: stereoisomer not certain.
T1 sequence (whole entry): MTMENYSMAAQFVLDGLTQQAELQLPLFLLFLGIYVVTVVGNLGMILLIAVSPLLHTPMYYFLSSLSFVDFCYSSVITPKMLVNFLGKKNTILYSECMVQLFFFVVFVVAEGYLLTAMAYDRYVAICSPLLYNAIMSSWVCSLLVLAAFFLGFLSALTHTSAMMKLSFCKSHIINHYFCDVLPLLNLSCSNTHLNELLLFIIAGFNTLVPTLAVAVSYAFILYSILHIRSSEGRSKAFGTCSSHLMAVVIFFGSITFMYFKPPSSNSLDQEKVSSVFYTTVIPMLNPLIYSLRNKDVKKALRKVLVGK
Outline: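 Values were gathered from published papers (main text and supplementary material), with extra details requested from the original authors when needed, and checked for typos and inconsistencies. Each receptor–molecule pair is called responsive (active) if the original authors judged the measured signal statistically different from baseline, and non-responsive (inactive) otherwise. Assay methods varied by source, often transient mammalian cell-line luciferase assays. Recorded details include cell line, G-protein, co-transfected protein and tags.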

Odorant receptor agonist call, inactive:
CCCCCC=CC=O
CCOC(=O)C=Cc1ccccc1
Cc1occc(=O)c1O
CCc1cccc(O)c1
CCOC(=O)C(C)CC (configuration not stated)
CCCCCC=O
CC(=O)OCCC(C)C
CC(=O)O
CCC=CCCC=O
CCCCC=CC=O
CCCCCCCC1CCC(=O)O1 (configuration not stated)
COC(=O)C(C)C
Cc1cccc(C)c1O
CCCC(=O)OC
CCCC=CC=O
CCCCC(=O)O
CCCCCCC1CCC(=O)O1 (configuration not stated)
CCCC(=O)OCC
CCCC(=O)C(C)CC (configuration not stated)
CCCCCC=CC=CC=O
CCCCCCOC(C)=O
C=CC(O)CCCCC (configuration not stated)
CSSc1ccoc1C
Cc1c[nH]c2ccccc12
CC(C)(S)CCOC=O
CCOC(C)OCC
CC(=O)C(C)O (configuration not stated)
CCCSSSCCC
C=C1CCC2(C(C)C)CC12 (configuration not stated)
CC1=CCC(C(C)(C)S)CC1 (configuration not stated)
O=c1ccc2ccccc2o1
CCc1ncc(C)nc1CC
CCCCCC(C)O (configuration not stated)
CCC(=O)O
SCCc1ccccc1
CCC(=O)C(C)S (configuration not stated)
C=CC(=O)CC=CCC

Reference: the M2OR odorant receptor database
